Data published in ChEMBL document CHEMBL1152865, “Synthesis and antimycobacterial activities of novel 6-nitroquinolone-3-carboxylic acids” (Eur J Med Chem, 2009).
In brackets after ≈: the same amount, converted by molar mass.

The compounds below were run on Mycobacterium tuberculosis (assay: Antibacterial activity against multidrug-resistant Mycobacterium tuberculosis by agar dilution method).
Type: functional
Method in brief: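 Agar dilution in Middlebrook 7H11 agar supplemented with OADC, following an approach similar to NCCLS guidance. MIC determined in duplicate.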

SMILES	MIC [µM]
O=C(O)c1cn(C2CC2)c2cc(N3CCN(C(=O)c4ccco4)CC3)c([N+](=O)[O-])cc2c1=O	0.34 (≈ 0.154 µg/mL)
Cc1onc(-c2c(F)cccc2F)c1C(=O)N1CCN(c2cc3c(cc2[N+](=O)[O-])c(=O)c(C(=O)O)cn3C2CC2)CC1	2.69 (≈ 1.56 µg/mL)
NNC(=O)c1ccncc1 [ISONIAZID]	45.6 (≈ 6.25 µg/mL)
CC1CN(c2cc3c(cc2[N+](=O)[O-])c(=O)c(C(=O)O)cn3-c2ccc(F)cc2)CC(C)O1 (stereo not given)	1.77 (≈ 0.781 µg/mL)
CN1CCN(c2cc3c(cc2[N+](=O)[O-])c(=O)c(C(=O)O)cn3C2CC2)CC1c1ccccc1 (stereo not given)	0.2 (≈ 0.0897 µg/mL)
Cc1onc(-c2c(F)cccc2F)c1C(=O)N1CCN(c2cc3c(cc2[N+](=O)[O-])c(=O)c(C(=O)O)cn3C(C)(C)C)CC1	0.65 (≈ 0.387 µg/mL)
CCN(CC)C(=O)C1CCCN(c2cc3c(cc2[N+](=O)[O-])c(=O)c(C(=O)O)cn3C2CC2)C1 (stereo not given)	3.42 (≈ 1.56 µg/mL)
CC(C)(C)n1cc(C(=O)O)c(=O)c2cc([N+](=O)[O-])c(N3CCN(Cc4ccc5c(c4)OCO5)CC3)cc21	1.53 (≈ 0.778 µg/mL)
O=C(O)c1cn(C2CC2)c2cc(N3CCC4(CC3)OCCO4)c([N+](=O)[O-])cc2c1=O	1.88 (≈ 0.781 µg/mL)
O=C(O)c1cn(C2CC2)c2cc(N3CCN(Cc4ccc5c(c4)OCO5)CC3)c([N+](=O)[O-])cc2c1=O	0.16 (≈ 0.0788 µg/mL)
O=C(O)c1cn(C2CC2)c2cc(N3CCC(N4CCCCC4)CC3)c([N+](=O)[O-])cc2c1=O	0.43 (≈ 0.189 µg/mL)
O=C(O)c1cn(C2CC2)c2cc(N3CCC(O)(c4ccc(Cl)cc4)CC3)c([N+](=O)[O-])cc2c1=O	0.39 (≈ 0.189 µg/mL)
O=C(O)c1cn(-c2ccc(F)cc2)c2cc(N3CCN(Cc4ccc5c(c4)OCO5)CC3)c([N+](=O)[O-])cc2c1=O	0.71 (≈ 0.388 µg/mL)
CC1CN(c2cc3c(cc2[N+](=O)[O-])c(=O)c(C(=O)O)cn3C2CC2)CC(C)O1 (stereo not given)	4.03 (≈ 1.56 µg/mL)
CC(C)(C)NC(=O)C1c2ccccc2CCN1c1cc2c(cc1[N+](=O)[O-])c(=O)c(C(=O)O)cn2C1CC1 (stereo not given)	1.55 (≈ 0.782 µg/mL)
O=C(O)c1cn(-c2ccc(F)cc2)c2cc(N3CCN(C(=O)C4COc5ccccc5O4)CC3)c([N+](=O)[O-])cc2c1=O (stereo not given)	0.68 (≈ 0.391 µg/mL)
O=C(O)c1cn(C2CC2)c2cc(N3CCN(C(=O)C4COc5ccccc5O4)CC3)c([N+](=O)[O-])cc2c1=O (stereo not given)	6.01 (≈ 3.13 µg/mL)
O=C(O)c1cn2c(n1)CN(c1cc3c(cc1[N+](=O)[O-])c(=O)c(C(=O)O)cn3C1CC1)CC2	0.43 (≈ 0.189 µg/mL)
COc1c(N2CCNC(C)C2)c(F)cc2c(=O)c(C(=O)O)cn(C3CC3)c12 (stereo not given) [GATIFLOXACIN]	8.34 (≈ 3.13 µg/mL)
O=C(O)c1cn(C2CC2)c2cc(N3CCC(n4c(=O)[nH]c5cc(Cl)ccc54)CC3)c([N+](=O)[O-])cc2c1=O	2.97 (≈ 1.56 µg/mL)
